Source: PubChem BioAssay (Johns Hopkins Ion Channel Center)
KCNQ1 block – human KCNQ1 channel inhibition; P51787; CHO-K1 KCNQ1, FluxOR thallium flux fluorescence; hits give high values; B-score at 10 µM; 310,000 compounds, 1.3% hits; AID 2642;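 active = compounds whose thallium flux B-score, printed positive for inhibition, exceeds three library SD while starting fluorescence stays within three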;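 also: channel opened by potassium depolarization with thallium stimulus after 20 min compound exposure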
Target sequence (P51787 whole entry, looked up): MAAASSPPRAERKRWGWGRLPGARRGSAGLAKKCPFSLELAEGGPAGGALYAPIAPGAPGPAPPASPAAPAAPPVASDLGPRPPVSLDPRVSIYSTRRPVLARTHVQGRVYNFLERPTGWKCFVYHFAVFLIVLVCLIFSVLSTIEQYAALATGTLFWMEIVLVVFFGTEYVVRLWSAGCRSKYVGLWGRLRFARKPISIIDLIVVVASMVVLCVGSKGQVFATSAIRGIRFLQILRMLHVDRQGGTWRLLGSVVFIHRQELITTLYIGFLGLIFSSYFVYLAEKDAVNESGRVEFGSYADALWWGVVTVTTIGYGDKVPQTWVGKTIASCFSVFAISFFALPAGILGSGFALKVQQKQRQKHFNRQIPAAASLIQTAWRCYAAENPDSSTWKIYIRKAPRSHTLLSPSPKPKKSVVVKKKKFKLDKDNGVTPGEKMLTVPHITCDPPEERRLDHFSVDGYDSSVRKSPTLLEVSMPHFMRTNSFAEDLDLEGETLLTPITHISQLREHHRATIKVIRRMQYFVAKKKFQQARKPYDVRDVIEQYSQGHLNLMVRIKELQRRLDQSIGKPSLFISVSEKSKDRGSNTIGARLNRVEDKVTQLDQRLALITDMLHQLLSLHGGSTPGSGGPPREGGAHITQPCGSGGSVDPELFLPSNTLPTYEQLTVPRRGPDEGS
hERG rescue – shields human hERG channel from block by proarrhythmic agents; AID 1511; CHO-hERG, FluxOR thallium flux, dofetilide IC70 present; activation (rescue from dofetilide block), less the hit threshold, % at 10 µM; 310,000 compounds, 0.51% hits;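 active = activation above the mean of controls blocked by dofetilide plus 5 SD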;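 also: thallium influx through hERG after potassium depolarization seen as dye fluorescence rise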
KCNK3 block – human KCNK3 channel inhibition, primary screen; B-score at 10 µM; AID 602410; CHO-KCNK3 thallium flux, FluxOR fluorescence; hits give low values; O14649; 340,000 compounds, 0.84% hits;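 active = B-score under library mean minus 4 SD, starting fluorescence ratio at most library mean plus 5 SD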;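 also: more negative B-score means stronger inhibition of thallium flux through KCNK3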
KCNQ1 act – human KCNQ1 channel potentiation or activation. CHO-K1 KCNQ1, thallium flux FluxOR fluorescence; hits give high values. P51787. 310,000 compounds, 0.35% hits. B-score at 10 µM. AID 2648;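 active = fluorescence ratio B-score, a plate-corrected score, at least three library SD, with initial intensity B-score within 5 SD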
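assay system = KCNQ1-transfected CHO-K1 cells | medium = assay buffer with matched DMSO | probe or stimulus = depolarizing K+/Tl+ stimulus, K2SO4 and Tl2SO4 each 12.5 mM in 5x stock | dosing = single dose | incubation = dye 90 min, compound 20 min, room temperature | detection = kinetic FluxOR fluorescence, 10 s baseline plus 110 s post-stimulus | evaluation = ratio B score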
Kir21 block – Kir2.1 (mouse) channel inhibition; HEK293-Kir2.1, FluxOR thallium flux fluorescence; hits give low values; AID 1672; 310,000 compounds, 0.85% hits; B-score at 10 µM; P35561;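 active = fluorescence ratio B-score at or below minus 3 SD of library scores, with starting-brightness B-score within 2 SD, cut at about -4.2 in these data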;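 also: channel flux triggered by added potassium and thallium sulfate stimulus; B-score of peak minus minimum fluorescence over baseline after thallium stimulus; more negative B-score means stronger Kir2.1 block with less thallium influx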
KCNK9 block – inhibitors of human KCNK9 two-pore domain potassium channel; Q9NPC2; HEK293 KCNK9, FluxOR thallium flux fluorescence; hits give low values; B-score at 10 µM; 310,000 compounds, 1.2% hits; AID 488922;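 active = ratio B-score over 3 SD below the library mean, with starting fluorescence within 5 SD of its mean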;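 also: negative B-score means less thallium flux so channel inhibition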
KCNK9 inh conf – confirmation of human KCNK9 potassium channel inhibitors; shares compounds with KCNK9 block; HEK293 KCNK9 cells, FluxOR thallium flux fluorescence; inhibition, % at 10 µM; 4,900 compounds, 43% hits; AID 492992;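 active = thallium signal inhibited by more than 5 SD of the compound-free buffer control wells, on both duplicate plates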;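 also: 0% = assay buffer control wells without compound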
Kir21 sel – mouse Kir2.1 off-target activity of KCNK9 modulators | shares compounds with KCNK9 block | Kir2.1 cells, FluxOR thallium flux fluorescence | inhibition, % at 10 µM | 4,900 compounds, 4% hits;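 active = thallium signal drop more than 5 SD beyond the mean of the no-compound control wells, seen in both duplicate plates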;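 also: signal is fluorescence rise after thallium addition divided by baseline fluorescence; plate controls were assay buffer only for no effect and full block by chlorpromazine control for full effect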
HEK293 Tl ctr – non-induced cell nonspecific activity of KCNK9 modulators; shares compounds with KCNK9 block; non-induced KCNK9-HEK293, FluxOR thallium flux; inhibition, % at 10 µM; 4,900 compounds, 40% hits; AID 492997;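 active = thallium signal drop beyond 5 SD of the untreated control mean, on both duplicate plates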;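 also: plate controls were buffer only IC0 wells for no effect and SID17386958 at its maximal inhibitory level for full effect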
* = called active by the depositor; i = inactive; x = not tested or not shown. In the library only some 3.7% were active in any assay of this set; here they are far more common.

SMILES | KCNQ1 block | hERG rescue | KCNK3 block | KCNQ1 act | Kir21 block | KCNK9 block | KCNK9 inh conf | Kir21 sel | HEK293 Tl ctr
Cc1nc(SCC(=O)NCC2CCCO2)c2c(C)c(C)sc2n1 (stereo unspecified) | x | x | i | x | x | x | x | x | x
Cc1ccc(-c2cccc(C(=O)NCc3ccccc3)n2)c2ccccc12 | i | -13.2 | i | i | 0.83 | i | i | i | i
CN(Cc1ccccc1)C(NC(=O)c1ccccc1)C(Cl)(Cl)Cl (stereo unspecified) | i | -5.6 | i | i | 0.04 | i | i | i | 41.0%*
C[C@H](NC(=O)c1nc[nH]c1C(=O)N[C@@H](CCCCNC(=O)OC(C)(C)C)C(=O)OC(C)(C)C)c1ccccc1 | i | -8.8 | i | i | -0.23 | -11.2* | i | i | 29.0%*
CCNC(=O)NC(=O)CSc1ccc(S(=O)(=O)N2CCOCC2)cn1 | x | x | i | x | x | x | x | x | x
C[n+]1c2n(c3ccccc31)N=C(c1cc(C(C)(C)C)c(O)c(C(C)(C)C)c1)CS2 | 7* | -37.5 | -12.8* | i | -7.81* | -19.5* | 76.5%* | 46.5%* | 31.5%*
Cc1ccc(-c2csc3nc(SCC(=O)N(C)C)n(Cc4ccccc4)c(=O)c23)cc1 | i | -13.5 | i | i | 0.51 | -9.51* | 49.5%* | i | 28.0%*
Cc1c(C(=O)NCCSCc2c(F)cccc2Cl)cnn1-c1ccc(Cl)cc1 | i | -9.6 | i | i | -1.05 | i | i | i | i
CCn1c(CN2CCOCC2)nnc1SCC(=O)Nc1ccccc1Cl | i | -3.4 | i | i | -0.17 | i | x | x | x
CCC(=O)OCc1cc(=O)oc2ccc3ccccc3c12 | i | -4.0 | i | i | -0.79 | i | x | x | x
Cc1cc(NC(=O)CSCC(=O)Nc2nc3ccccc3[nH]2)no1 | i | -2.8 | i | i | -1.18 | i | x | x | x
CC(C)c1cc(NCCOCCO)n2c(nc3ccccc32)c1C#N | i | -0.5 | i | i | 1.16 | i | x | x | x
Cc1ccc(C)c(N(CC(=O)NC2CCCC2)C(=O)CCC(=O)Nc2cc(C)on2)c1 | i | -8.2 | i | i | -0.05 | i | x | x | x
O=C1CC(N2CCN(S(=O)(=O)c3cccc(C(F)(F)F)c3)CC2)C(=O)N1Cc1ccccc1 (stereo unspecified) | i | -3.6 | i | i | -0.1 | i | i | i | i
CCCCn1c(SCc2cccc([N+](=O)[O-])c2)nc2ccsc2c1=O | 6* | -19.5 | i | i | 0.35 | -16.1* | 80.0%* | i | 38.5%*
COCCn1c(SCc2cccc([N+](=O)[O-])c2)nc2ccccc2c1=O | i | -6.8 | i | i | 1.42 | -8.8* | 64.0%* | i | 30.5%*
Cc1cc(C)nc(NC(=O)c2cc(-c3ccc4c(c3)OCO4)nc3ccccc23)c1 | i | -24.5 | i | i | 2.06 | i | i | i | i
O=[N+]([O-])c1cc(Cl)ccc1N1CCN(c2ccccc2O)CC1 | i | -18.9 | i | i | 2.03 | -8.48* | i | i | 25.0%*
O=C(Nc1cccc(Cl)c1)C1C2CCC3C(CCC21)C3(Cl)Cl (stereo unspecified) | i | -15.4 | i | i | -0.86 | i | i | i | i
COc1ccc(CN2C(=O)[C@H]3Cc4c([nH]c5ccccc45)C(C)(C)N3C2=O)cc1 | i | -9.7 | i | i | -0.11 | i | i | i | i
O=C(N/N=C/c1ccc([N+](=O)[O-])o1)c1cn(-c2ccccc2)nc1-c1ccccc1 | i | -2.2 | i | i | -0.15 | i | x | x | x
CCc1noc(C)c1C(=O)OC(C)C(=O)Nc1ccccc1OC (stereo unspecified) | i | -21.3 | i | i | -2.12 | i | x | x | x
CC(C)(C)c1ccc(C(=O)CC(Sc2ccc(Cl)cc2)C(=O)O)cc1 (stereo unspecified) | i | -17.9 | i | i | -1.76 | i | i | i | i
O=C(Nc1ccc(Br)cc1Br)c1cccc2c1C(=O)N(C1CCCCC1)C2 | i | -8.2 | i | i | 0.05 | -17.7* | 49.5%* | i | 33.0%*
CCOc1ccc(Oc2cc(NC(=O)c3ccco3)cc([N+](=O)[O-])c2)cc1 | x | x | i | x | x | x | x | x | x
SMILES | KCNQ1 block | hERG rescue | KCNK3 block | KCNQ1 act | Kir21 block | KCNK9 block | KCNK9 inh conf | Kir21 sel | HEK293 Tl ctr
O=C(NNC(=O)c1cc2ccccc2cc1O)NC1CCCCC1 | i | -8.2 | i | i | 0.01 | i | x | x | x
Cn1c(C(=O)N2CCN(c3cccc(C(F)(F)F)c3)CC2)cc2sccc21 | i | -13.9 | i | i | 1.87 | i | i | i | i
Cn1c(Oc2ccc(F)cc2)c(C=O)c2ccccc21 | i | -4.5 | i | i | -2.52 | i | x | x | x
Cc1csc(NC(=O)c2cc(-c3ccccc3)nc3ccccc23)n1 | i | -11.8 | i | i | 0.28 | -9.76* | 41.5%* | i | 39.5%*
COc1ccccc1-c1c(C)oc2c(CN3CCN(C)CC3)c(O)ccc2c1=O | i | -11.1 | i | i | 0.79 | i | x | x | x
Cc1[nH]n(-c2ccccc2)c(=O)c1C(c1ccccc1[N+](=O)[O-])C(C#N)C#N (stereo unspecified) | i | -8.9 | i | i | -0.95 | i | x | x | x
C=CCN1CN=C(NS(=O)(=O)c2ccc(NC(C)=O)cc2)NC1 | i | -6.8 | i | i | -0.05 | -10.2* | i | i | i
Cc1c(C(=O)NCC2CCCO2)oc2ccc(S(=O)(=O)N3CCCC3)cc12 (stereo unspecified) | i | -10.2 | i | i | 0.07 | i | x | x | x
CC(C)C(=O)Nc1ccc2nn(-c3ccc(F)cc3)nc2c1 | i | -12.9 | i | i | 0.43 | i | i | i | i
NC(=S)N=Nc1c(O)n(CCCl)c2ccccc12 | i | -5.1 | i | i | -0.56 | i | x | x | x
CC1(C)C2CC=C(/C=N/NC(=S)NCCc3ccccc3)C1C2 (stereo unspecified) | i | -17.7 | i | i | 2.32 | i | i | i | i
O=[N+]([O-])c1ccc(O)c(/C=N/NC(=S)Nc2ccc(Cl)cc2Cl)c1 | i | -8.0 | i | i | 0.68 | i | i | i | i
COC(=O)c1ccc(COc2ccc(/C=C(\C#N)c3nc4ccccc4[nH]3)cc2OC)o1 | i | -8.0 | i | i | 1.11 | -8.37* | 40.5%* | i | 33.5%*
